Many of the other results were omitted from the sample, so hits are more common in it than they were.
A1_apoptosis_2 – A1 inhibition read as caspase activation | 24,000 tested, under 10 active | MEF A1-2A-BIM cells, caspase-Glo luminescence, 3 h; percent of clofoctol response, DMSO zero | caspase activation, % (no concentration beside the values); in the data active = caspase activation above about 5.9%; inconclusive = no clear call, values can overlap the other calls; inactive = below about 2.2%
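Evaluation: Caspase-3/7 activity from luminescence increase | Assay system: A1-2A-BIM mouse embryonic fibroblasts | Quantity: 2500 MEF cells/well | Medium: RPMI-1640 plus 10% FBS | Detection: Caspase-Glo 3/7 luminescence, 1 h at room temperature | Dosing: 50 nL compound per well, pinned | Timing: Cells settled overnight, compound exposure 3 h at 37 °C, 5% CO2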
T_cruzi_HTS – intracellular Trypanosoma cruzi inhibition; intracellular Trypanosoma cruzi in host cells, plate reader; activity score (inhibition), % at 5.01 µM; 22,000 compounds, 4.9% hits; in the data active = activity score above about 55%; inconclusive = no clear call, values can overlap the other calls;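 note: parasites and compound incubated about four days before reading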
INS-1E_ATP_HTS – preserves ATP levels in cytokine-treated INS-1E cells | INS-1E cytokine-induced death, ATP luminescence, 48 h; normalised: neutral wells 0, positive control 100 | protection from cytokine-induced ATP loss, % at 10 µM | 20,000 compounds, 0.1% hits;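 active = mean replicate protection from cytokine-induced ATP loss at least 50% and at least 75% of replicates each reaching 50%; inconclusive = meets only one of the two criteria, mean or replicate share; inactive = fails both the mean and replicate share criteria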
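assay system = INS-1E rat insulinoma cells | amount = 8000 cells per well | medium = phenol-red-free RPMI with 5% fetal bovine serum | doses = one compound concentration, pin transfer | timing = 48 h cytokine plus compound treatment, 10 min reagent incubation | also added = IL-1β, TNF-α and IFN-γ cytokine mix | signal = CellTiter-Glo luminescence measuring cellular ATP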
Numbers stand for hits; 0 = inactive; ? = inconclusive; - = no result shown.

SMILES A1_apoptosis_2 T_cruzi_HTS INS-1E_ATP_HTS
C[C@H](CO)N1C[C@H](C)[C@H](CN(C)Cc2ccc(Oc3ccccc3)cc2)Oc2c(NC(=O)c3cnccn3)cccc2C1=O 0 68.8 0
CC(C)NC(=O)N(C)C[C@H]1Oc2c(cccc2N(C)C)C(=O)N([C@@H](C)CO)C[C@H]1C - 0 0
C[C@@H]1CN([C@H](C)CO)C(=O)c2cccc(NS(=O)(=O)c3ccccc3)c2O[C@H]1CN(C)Cc1ccccc1 - 0 0
CC(C)NC(=O)N(C)C[C@@H]1Oc2ccc(NC(=O)CCN3CCOCC3)cc2C(=O)N([C@@H](C)CO)C[C@@H]1C 0 0 0
C[C@@H]1CN([C@@H](C)CO)C(=O)c2cccc(NC(=O)c3cnccn3)c2O[C@H]1CN(C)Cc1ccc(Oc2ccccc2)cc1 - 0 0
C=C(C)[C@@H]1CC=C(/C=N/NC(=O)c2cccc(C(=O)NO)c2)CC1 0 0 0
C[C@@H]1CCCCO[C@@H](CN(C)Cc2ccncc2)[C@@H](C)CN([C@@H](C)CO)C(=O)c2cc(NC(=O)Nc3ccc(C(F)(F)F)cc3)ccc2O1 0 - -
COc1ccc(CN(C)C[C@H]2Oc3ccc(NC(=O)Cc4cn(C)c5ccccc45)cc3CC(=O)N([C@H](C)CO)C[C@H]2C)cc1 0 0 0
COc1ccc(S(=O)(=O)N(C)C[C@H]2Oc3ccc(NS(=O)(=O)c4cn(C)cn4)cc3CC(=O)N([C@H](C)CO)C[C@@H]2C)cc1 0 - -
Cc1noc(C)c1NC(=O)N(C)C[C@@H]1Oc2ccc(NC(=O)CCN3CCOCC3)cc2C(=O)N([C@@H](C)CO)C[C@@H]1C - 0 0
C[C@@H]1CN([C@H](C)CO)C(=O)c2cccc(NC(=O)CCCCCC(=O)Nc3ccccc3N)c2O[C@@H]1CN(C)S(=O)(=O)c1ccc(F)cc1 - 60.9 0
C[C@H]1CN([C@@H](C)CO)C(=O)c2cc(NC(=O)Nc3cccc4ccccc34)ccc2O[C@H]1CN(C)S(=O)(=O)c1ccc(F)cc1 - 65 0
C[C@H]1CN([C@@H](C)CO)C(=O)Cc2cc(NC(=O)Nc3ccccc3)ccc2O[C@H]1CN(C)Cc1ccc(-c2ccccc2)cc1 0 0 0
C[C@H]1CN([C@@H](C)CO)C(=O)Cc2cc(NC(=O)Cn3cnnn3)ccc2O[C@@H]1CN(C)Cc1ccccc1 - 0 0
COc1ccc(NC(=O)Nc2ccc3c(c2)CC(=O)N([C@@H](C)CO)C[C@H](C)[C@H](CN(C)Cc2ccc(C(=O)Nc4ccccc4N)cc2)O3)cc1 0 0 0
C[C@H]1CCCCO[C@@H](CN(C)Cc2ccc(C(=O)O)cc2)[C@@H](C)CN([C@@H](C)CO)C(=O)c2cc(NS(=O)(=O)c3ccc(F)cc3)ccc2O1 0 - -
C[C@H](CO)N1C[C@H](C)[C@H](CN(C)Cc2ccccc2)Oc2ccc(N(C)C)cc2C1=O 0 0 0
C[C@@H]1CN([C@@H](C)CO)C(=O)c2cccc(NC(=O)c3ccncc3)c2O[C@H]1CN(C)Cc1ccncc1 0 0 0
COc1ccc(S(=O)(=O)N(C)C[C@@H]2Oc3ccc(NC(=O)CCN4CCOCC4)cc3CC(=O)N([C@H](C)CO)C[C@@H]2C)cc1 0 0 0
CC(C)CNC(=O)[C@@]1(C)c2ccccc2C(=O)N(Cc2ccccc2)[C@H]1c1ccc(CO)cc1 0 - -
C[C@@H]1CCCCO[C@@H](CN(C)C)[C@@H](C)CN([C@H](C)CO)C(=O)c2cc(NC(=O)CCCN(C)C)ccc2O1 0 - -
Cc1cc(C(=O)Nc2cccc3c2O[C@H](CN(C)C(=O)Nc2ccccc2)[C@@H](C)CN([C@@H](C)CO)C3=O)n(C)n1 0 0 0
C[C@@H]1CCCCO[C@@H](CN(C)S(C)(=O)=O)[C@H](C)CN([C@H](C)CO)C(=O)c2cc(NC(=O)Nc3ccc(F)cc3)ccc2O1 0 - -
C[C@H]1CN([C@@H](C)CO)C(=O)c2cccc(NC(=O)c3ccncc3)c2O[C@H]1CN(C)Cc1ccc(Oc2ccccc2)cc1 0 82.3 0
C[C@H]1CN([C@@H](C)CO)C(=O)Cc2cc(NC(=O)NC3CCCCC3)ccc2O[C@@H]1CN(C)Cc1ccc(Cl)c(Cl)c1 0 65.4 0
SMILES A1_apoptosis_2 T_cruzi_HTS INS-1E_ATP_HTS
C[C@H](CO)N1C[C@H](C)[C@H](CN(C)C(=O)NC2CCCCC2)Oc2c(NS(=O)(=O)c3ccc(F)cc3)cccc2C1=O 0 59 0
C[C@@H]1CN([C@H](C)CO)C(=O)c2cc(NC(=O)Nc3ccccc3)ccc2O[C@@H]1CN(C)Cc1ccc(C(F)(F)F)cc1 - 0 -
C[C@H]1CN([C@@H](C)CO)C(=O)c2cccc(NC(=O)c3ccncc3)c2O[C@H]1CN(C)Cc1ccc(C(F)(F)F)cc1 0 83.7 0
C[C@@H]1CN([C@H](C)CO)C(=O)CCCn2cc(nn2)CO[C@@H]1CN(C)C(=O)Nc1cccc(Oc2ccccn2)c1 0 0 -
C[C@H]1CN([C@@H](C)CO)C(=O)c2cc(NC(=O)Nc3ccc(C(F)(F)F)cc3)ccc2O[C@H]1CN(C)Cc1ccc(Oc2ccccc2)cc1 - 80 0
COc1cccc(S(=O)(=O)N(C)C[C@@H]2Oc3ncc(-c4cccc(C(F)(F)F)c4)cc3C(=O)N([C@H](C)CO)C[C@@H]2C)c1 - 57 -
C[C@H](CO)N1C[C@H](C)[C@H](CN(C)Cc2ccc(C(=O)O)cc2)Oc2c(NC(=O)c3ccncc3)cccc2C1=O 0 0 0
C[C@@H]1CN([C@@H](C)CO)C(=O)c2cc(NC(=O)Nc3ccc(F)cc3)ccc2O[C@@H](C)CCCCO[C@@H]1CN(C)C(=O)CCCN(C)C 0 - -
C[C@H](CO)N1C[C@H](C)[C@H](CN(C)Cc2ccc(C(=O)Nc3ccccc3N)cc2)Oc2ccc(NC(=O)Cc3ccccc3)cc2C1=O 0 0 0
C[C@H](CO)N1C[C@H](C)[C@H](CN(C)Cc2ccc(F)cc2)Oc2ncc(-c3cccc(C(F)(F)F)c3)cc2C1=O - 62 -
C[C@@H]1CN([C@H](C)CO)C(=O)Cc2cc(NC(=O)C3CCCCC3)ccc2O[C@@H]1CN(C)Cc1ccc(-c2ccccc2)cc1 0 ? 0
C[C@H]1CN([C@@H](C)CO)C(=O)CCCn2nncc2CO[C@@H]1CN(C)C(=O)Nc1cccc(F)c1 0 0 0
C[C@H]1CN([C@@H](C)CO)C(=O)Cc2cc(NC(=O)Nc3ccc(F)cc3)ccc2O[C@@H]1CN(C)Cc1ccc(C(F)(F)F)cc1 0 84 0
C[C@@H]1CN([C@@H](C)CO)C(=O)c2cccc(NC(=O)C3CCCCC3)c2O[C@H]1CN(C)Cc1ccc(Oc2ccccc2)cc1 - 66 0
C[C@H]1CN([C@@H](C)CO)C(=O)Cc2cc(NC(=O)c3ccncc3)ccc2O[C@H]1CN(C)Cc1ccc(-c2ccccc2)cc1 - 77.5 0
C[C@H]1CN([C@@H](C)CO)C(=O)c2cccc(NC(=O)Nc3ccc4c(c3)OCO4)c2O[C@H]1CN(C)Cc1ccncc1 - 0 0
C[C@H]1CN([C@@H](C)CO)C(=O)Cc2cc(NC(=O)CCC(F)(F)F)ccc2O[C@@H]1CN(C)Cc1ccc(C(F)(F)F)cc1 - 64.5 0
C[C@@H]1CN([C@H](C)CO)C(=O)Cc2cc(NC(=O)Cc3cn(C)c4ccccc34)ccc2O[C@@H]1CN(C)Cc1ccc(Oc2ccccc2)cc1 0 65 0

Screens from PubChem BioAssay.
